Source: ChEMBL document CHEMBL4813946, “Discovery of novel 4-azaaryl-N-phenylpyrimidin-2-amine derivatives as potent and selective FLT3 inhibitors for acute myeloid leukaemia with FLT3 mutations” (Eur J Med Chem, 2021)
The source made the active and inactive calls. The calls are words filed in the database; no cut-off is given here.

Tests used:
[1] = test system: U-937; assay: Induction of apoptosis in human U937 cells assessed as necrotic cells at 10 x GI50 concentration incubated for 24 hrs by annexin V-FITC and propidium iodide staining based flow cytometry (reference value: 1.10 %); assay type: functional
[2] = test system: K562; assay: Antiproliferative activity against human K562 cells harboring FLT3 knockout gene assessed as reduction in cell viability after 72 hrs by resazurin assay; assay type: functional
Outline: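 Cells seeded and pre-incubated 24 h at 37 °C, 5% CO2, then given a five-fold dilution series of compound (from 10 mM DMSO stock) in medium, in triplicate. Resazurin added after 72 h exposure, 4 h in dark at 37 °C. Fluorescence read at 570/585 nm, normalised to DMSO vehicle. GI50 by non-linear regression; mean ± SD of at least two replicates.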

[3] = test system: U-937; assay: Induction of apoptosis in human U937 cells assessed as early apoptotic cells at 1 x GI50 concentration incubated for 48 hrs by annexin V-FITC staining based flow cytometry (Rvb =2.78 %); assay type: functional
[4] = target: Receptor-type tyrosine-protein kinase FLT3 (Homo sapiens, UniProt P36888, F594-R595INSR); assay: Inhibition of FLT3 F594_R595insR mutant (unknown origin) incubated for 120 mins by ADP-glo based luminescence assay
[5] = test system: U-937; assay: Induction of apoptosis in human U937 cells assessed as viable cells at 20 x GI50 concentration incubated for 24 hrs by annexin V-FITC and propidium iodide staining based flow cytometry (reference value: 85.68 %); assay type: functional
[6] = target: Receptor-type tyrosine-protein kinase FLT3 (Homo sapiens) (UniProt P36888); assay: Inhibition of FLT3-mediated signalling pathway in human MV4-11 cells assessed as inhibition of S6RP phosphorylation upto 20 x GI50 concentration incubated for 6 hrs by western blot analysis; assay type: cell-based
Outline: (§1)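 Cells lysed in phosphate lysis buffer with protease inhibitors and protein quantified. Western blots probed phospho and total STAT5, AKT, ERK, S6RP and eIF4E, plus full-length and cleaved PARP and caspase-3, with β-actin as loading control. At least two independent experiments.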

[7] = test system: MV4-11; assay: Induction of apoptosis in human MV4-11 cells assessed as early apoptotic cells at 5 x GI50 concentration incubated for 48 hrs by annexin V-FITC and propidium iodide staining based flow cytometry (Rvb =1.08 %); assay type: functional
[8] = test system: U-937; assay: Induction of apoptosis in human U937 cells assessed as late apoptotic cells at 1 x GI50 concentration incubated for 48 hrs by annexin V-FITC staining based flow cytometry (reference value: 9.82 %); assay type: functional
[9] = test system: MV4-11; assay: Induction of apoptosis in human MV4-11 cells assessed as early apoptotic cells at 10 x GI50 concentration incubated for 24 hrs by annexin V-FITC and propidium iodide staining based flow cytometry (reference value: 2.12 %); assay type: functional
[10] = target: Receptor-type tyrosine-protein kinase FLT3 (Homo sapiens) (UniProt P36888); assay: Inhibition of FLT3-mediated signalling pathway in human MV4-11 cells assessed as inhibition of AKT phosphorylation upto 20 x GI50 concentration incubated for 6 hrs by western blot analysis; assay type: cell-based; outline: as §1
[11] = target: T1, Receptor-type tyrosine-protein kinase FLT3 (Homo sapiens, UniProt P36888); assay: Inhibition of wild type FLT3 (unknown origin) using Glu/Tyr peptide substrate incubated for 120 mins measured after 40 mins incubation under dark by ADP-glo based luminescence assay
T1 sequence (P36888 whole entry): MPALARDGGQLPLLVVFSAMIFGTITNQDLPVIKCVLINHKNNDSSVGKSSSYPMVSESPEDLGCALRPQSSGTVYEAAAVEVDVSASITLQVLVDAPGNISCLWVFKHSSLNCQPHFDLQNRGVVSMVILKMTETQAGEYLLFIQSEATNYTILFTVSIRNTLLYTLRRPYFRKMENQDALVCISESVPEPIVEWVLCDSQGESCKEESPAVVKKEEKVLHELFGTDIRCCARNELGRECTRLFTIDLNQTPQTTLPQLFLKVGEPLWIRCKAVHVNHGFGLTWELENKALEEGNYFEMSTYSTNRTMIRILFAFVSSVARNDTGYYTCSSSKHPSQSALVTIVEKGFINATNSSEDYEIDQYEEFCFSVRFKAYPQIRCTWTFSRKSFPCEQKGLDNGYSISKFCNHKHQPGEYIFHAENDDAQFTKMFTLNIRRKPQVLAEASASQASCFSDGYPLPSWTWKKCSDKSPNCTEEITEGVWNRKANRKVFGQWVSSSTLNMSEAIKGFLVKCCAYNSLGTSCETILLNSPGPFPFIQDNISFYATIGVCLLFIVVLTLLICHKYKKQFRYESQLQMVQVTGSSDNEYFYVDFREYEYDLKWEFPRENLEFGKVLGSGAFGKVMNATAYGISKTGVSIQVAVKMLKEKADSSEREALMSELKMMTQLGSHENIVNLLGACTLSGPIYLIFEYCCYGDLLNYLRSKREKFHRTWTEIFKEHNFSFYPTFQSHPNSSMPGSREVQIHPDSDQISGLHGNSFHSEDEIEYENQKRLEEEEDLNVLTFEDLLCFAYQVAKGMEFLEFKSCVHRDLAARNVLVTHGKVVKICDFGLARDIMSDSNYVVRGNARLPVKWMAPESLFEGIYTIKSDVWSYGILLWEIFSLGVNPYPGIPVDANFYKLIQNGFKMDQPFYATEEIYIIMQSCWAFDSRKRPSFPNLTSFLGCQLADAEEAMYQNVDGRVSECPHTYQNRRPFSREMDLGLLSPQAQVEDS
Outline: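 In-house ADP-Glo assay with poly(Glu,Tyr) 4:1 substrate in 40 mM Tris pH 7.5, 20 mM MgCl2, 50 µM DTT, 0.1 mg/mL BSA. Kinase at 20 nM. ADP-Glo reagent 40 min in the dark, detection reagent 30–40 min, then luminescence. Ki was derived from IC50 by Cheng-Prusoff.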

[12] = test system: U-937; assay: Induction of apoptosis in human U937 cells assessed as late apoptotic cells at 10 x GI50 concentration incubated for 48 hrs by annexin V-FITC staining based flow cytometry (reference value: 9.82 %); assay type: functional
[13] = test system: MV4-11; assay: Induction of apoptosis in human MV4-11 cells assessed as necrotic cells at 5 x GI50 concentration incubated for 24 hrs by annexin V-FITC and propidium iodide staining based flow cytometry (reference value: 0.75 %); assay type: functional
[14] = target: Receptor-type tyrosine-protein kinase FLT3 (Homo sapiens) (UniProt P36888); assay: Inhibition of FLT3-mediated signalling pathway in human U-937 cells assessed as inhibition of eIF4E phosphorylation upto 20 x GI50 concentration incubated for 6 hrs by western blot analysis; assay type: cell-based; outline: as §1
[15] = target: CDK7/Cyclin H/MNAT1 (Homo sapiens, UniProt P50613); assay: Inhibition of CDK7/cyclin H/MAT1 (unknown origin) using HYSPTSPSYSPTSPSYSPTSPSKKKK-O substrate incubated for 120 mins measured after 40 mins incubation under dark by ADP-glo based luminescence assay; assay type: protein-complex assay
Outline: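 In-house ADP-Glo assay with 2 mM DMSO stocks. Kinases were CDK1/cyclin B at 1 nM, CDK2/cyclin E1 at 10 nM and CDK7/cyclin H/MAT1 at 40 nM. Substrate was histone 1 for CDK1 and CDK2, and a RNA pol II CTD peptide for CDK7. Compound at 8–10 concentrations, 1:3 serial, final DMSO 0.5%. Reactions ran 60–120 min at room temperature, then ADP-Glo reagent 40 min in the dark, then detection reagent 40 min, read by luminescence. Ki was derived from IC50 by Cheng-Prusoff.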

Chain of CDK7/Cyclin H/MNAT1 (P51946 whole entry): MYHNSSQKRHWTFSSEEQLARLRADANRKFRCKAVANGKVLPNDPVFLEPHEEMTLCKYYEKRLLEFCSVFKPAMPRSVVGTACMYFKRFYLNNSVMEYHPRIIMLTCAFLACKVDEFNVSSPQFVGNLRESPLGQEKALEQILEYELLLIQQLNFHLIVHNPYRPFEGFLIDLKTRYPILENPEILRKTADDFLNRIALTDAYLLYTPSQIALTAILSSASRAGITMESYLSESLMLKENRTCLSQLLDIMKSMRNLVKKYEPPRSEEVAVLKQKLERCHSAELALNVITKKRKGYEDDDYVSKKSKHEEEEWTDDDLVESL
Chain of CDK7/Cyclin H/MNAT1 (P50613 whole entry): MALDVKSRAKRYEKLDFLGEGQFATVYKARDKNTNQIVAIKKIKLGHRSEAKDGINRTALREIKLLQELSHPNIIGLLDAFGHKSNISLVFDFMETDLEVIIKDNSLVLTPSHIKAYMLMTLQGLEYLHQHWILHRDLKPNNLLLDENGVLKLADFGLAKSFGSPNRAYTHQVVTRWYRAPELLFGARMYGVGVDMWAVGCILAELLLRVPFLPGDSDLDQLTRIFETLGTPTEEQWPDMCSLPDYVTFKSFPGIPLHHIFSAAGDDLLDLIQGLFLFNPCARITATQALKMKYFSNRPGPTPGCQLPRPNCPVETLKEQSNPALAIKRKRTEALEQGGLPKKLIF
Chain of CDK7/Cyclin H/MNAT1 (P51948 whole entry, further chain): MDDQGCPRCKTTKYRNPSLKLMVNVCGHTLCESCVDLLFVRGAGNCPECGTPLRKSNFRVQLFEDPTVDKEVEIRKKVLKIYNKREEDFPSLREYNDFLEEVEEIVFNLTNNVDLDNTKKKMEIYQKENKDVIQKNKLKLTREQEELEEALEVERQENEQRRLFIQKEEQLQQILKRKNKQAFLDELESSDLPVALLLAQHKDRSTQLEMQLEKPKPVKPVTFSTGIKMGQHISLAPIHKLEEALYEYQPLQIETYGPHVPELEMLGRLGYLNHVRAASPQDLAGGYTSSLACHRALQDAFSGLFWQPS

GI50 [2]: > 10000 nM
Ki [4]: 54 nM
inhibition [6]: Active
inhibition [10]: Active
Ki [11]: 9 nM
inhibition [14]: Active
Ki [15]: > 5000 nM
Compound: CC(=O)N1CCN(c2ccc(Nc3nccc(-c4cn(C)c5ncccc45)n3)cc2)CC1
Activity [1]: 1.4%
Activity [3]: 2.21%
Activity [5]: 85.3%
Activity [7]: 3.06%
Activity [8]: 9.22%
Activity [9]: 2.54%
Activity [12]: 12.02%
Activity [13]: 1.86%
